According to ChEMBL document CHEMBL1629555, “Antimalarial activity of phenylthiazolyl-bearing hydroxamate-based histone deacetylase inhibitors” (Antimicrob Agents Chemother, 2008):
Active and inactive are the calls of the source. The calls are words filed in the database; no cut-off is given here.

Legend:
[1] = Cytotoxicity against african green monkey Vero cells by MTT assay; type: cell-based; settings: chlorocebus sabaeus, read-out: LC50 (the source's name)
Plasmodium falciparum [2] = experiment: Antimalarial activity against Plasmodium falciparum at 10 nM after 3.5 hrs; type: functional, organism-based
Procedure, shortened: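 Infected erythrocytes were exposed to compound for 3.5 h, washed, and returned to culture. Parasite growth was compared with matched controls after 48 h.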

Plasmodium berghei [3] = experiment: Antimalarial activity against Plasmodium berghei infected in mouse assessed as effect on curate rate at split dose of 40 mg/kg/day, po for 3 days; type: functional, organism-based
Procedure, shortened: (§1)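 Mice were infected ip with 10^6 P. berghei-parasitized erythrocytes. The compound was given in hydroxyethylcellulose-Tween 20 vehicle, 5 mice per group, starting on day 3 post-infection. Regimens were once-daily or split daily oral doses over 3 days, subcutaneous dosing, or dosing over 7 days. Read-outs were posttreatment parasitemia on day 6 as a fraction of controls and the number of mice cured.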

Plasmodium berghei [4] = experiment: Antimalarial activity against Plasmodium berghei infected in mouse assessed as effect on cure rate at split dose of 160 mg/kg/day, po for 3 days; type: functional, organism-based; procedure, shortened: as §1
Plasmodium berghei [5] = experiment: Antimalarial activity against Plasmodium berghei infected in mouse assessed as effect on cure rate at split dose of 640 mg/kg/day, po for 3 days; type: functional, organism-based; procedure, shortened: as §1
Plasmodium berghei [6] = experiment: Antimalarial activity against Plasmodium berghei infected in mouse assessed as effect on cure rate at single dose of 40 mg/kg/day, po for 3 days; type: functional, organism-based; procedure, shortened: as §1
Plasmodium berghei [7] = experiment: Antimalarial activity against Plasmodium berghei infected in mouse assessed as effect on cure rate at 130 mg/kg/day, sc for 3 days; type: functional, organism-based; procedure, shortened: as §1
Plasmodium berghei [8] = experiment: Antimalarial activity against Plasmodium berghei infected in mouse assessed as parasitemia level at split dose of 40 mg/kg/day, po for 3 days measured on day 6 relative to control; type: functional
Procedure, shortened: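 Blood-stage P. berghei model: mice inoculated ip with 10^6 parasitized erythrocytes. Oral treatment for 3 days, with the daily dose split, in hydroxyethylcellulose-Tween 20 vehicle. Day-6 parasitemia expressed as a fraction of control parasitemia.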

Plasmodium berghei [9] = experiment: Antimalarial activity against Plasmodium berghei infected in mouse assessed as parasitemia level at single dose of 80 mg/kg/day, po for 3 days measured on day 6 relative to control; type: functional
Procedure, shortened: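 Mice infected intraperitoneally with 10^6 P. berghei-parasitized erythrocytes. Drug given orally once daily on days 3, 4 and 5 post-infection in hydroxyethylcellulose-Tween 20 vehicle, 5 mice per dose group. Parasitemia measured on day 6 and expressed as a fraction of untreated control parasitemia.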

Plasmodium berghei [10] = experiment: Antimalarial activity against Plasmodium berghei infected in mouse assessed as parasitemia level at split dose of 130 mg/kg/day, po for 7 days measured on day 6 relative to control; type: functional
Mus musculus [11] = experiment: Toxicity in Plasmodium berghei-infected mouse assessed as mortality at split dose of 40 mg/kg/day, po for 3 days; type: organism-based; parameters: route oral; settings: in vivo, 72 h
Mus musculus [12] = experiment: Toxicity in Plasmodium berghei-infected mouse assessed as mortality at split dose of 320 mg/kg/day, po for 3 days; type: organism-based; parameters: route oral; settings: in vivo, 72 h
Mus musculus [13] = experiment: Toxicity in Plasmodium berghei-infected mouse assessed as mortality at single dose of 20 mg/kg/day, po for 3 days; type: organism-based; parameters: route oral; settings: in vivo, 72 h
Plasmodium berghei [14] = experiment: Antimalarial activity against Plasmodium berghei infected in mouse assessed as parasitemia level at 32 mg/kg/day for 3 days measured on day 6 in presence of 3.6 mg/kg/day chloroquine (reference value: 37%); type: functional
Procedure, shortened: (§2)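 Mice were infected ip with 10^6 P. berghei-parasitized erythrocytes. The compound was given orally once daily on days 3, 4 and 5 post-infection in hydroxyethylcellulose-Tween 20 vehicle, alone or together with chloroquine, with 5 mice per dose group. Parasitemia (%) was read on days 3 and 6, and cures were counted as animals cured out of 5.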

Plasmodium berghei [15] = experiment: Antimalarial activity against Plasmodium berghei infected in mouse assessed as effect on cure rate at 160 mg/kg/day for 3 days measured on day 6 in presence of 2 mg/kg/day chloroquine; type: functional, organism-based; procedure, shortened: as §2
Plasmodium berghei [16] = experiment: Antimalarial activity against Plasmodium berghei infected in mouse assessed as effect on cure rate at 32 mg/kg/day for 3 days measured on day 6 in presence of 3.6 mg/kg/day chloroquine; type: functional, organism-based; procedure, shortened: as §2
Plasmodium berghei [17] = experiment: Antimalarial activity against Plasmodium berghei infected in mouse assessed as effect on cure rate at 0.32 mg/kg/day for 3 days measured on day 6 in presence of 4 mg/kg/day chloroquine; type: functional, organism-based
Mus musculus [18] = experiment: Toxicity in Plasmodium berghei-infected mouse assessed as mortality at single dose of 40 mg/kg/day, po for 3 days; type: organism-based; parameters: route oral; settings: in vivo, 72 h
Mus musculus [19] = experiment: Toxicity in Plasmodium berghei-infected mouse assessed as mortality at split dose of 130 mg/kg/day, po for 7 days; type: organism-based; parameters: route oral; settings: in vivo, 168 h
Mus musculus [20] = experiment: Toxicity in Plasmodium berghei-infected mouse assessed as mortality at split dose of 130 mg/kg/day, sc for 3 days measured on day 5; type: organism-based; parameters: route subcutaneous; settings: in vivo, 72 h
Plasmodium falciparum [21] = experiment: Antimalarial activity against chloroquine-resistant Plasmodium falciparum FVO infected in Aotus lemurinus […] monkey assessed as reduction in parasitemia at 16 mg/kg/day, po for 3 days; type: functional, organism-based
[22] = Cmax in ICR mouse at 50 mg/kg/day, sc by LC/MS analysis; type: ADME, organism-based; parameters: dose 50 mg/kg/day, route subcutaneous; settings: in vivo
Procedure, shortened: (§3)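 Male ICR mice, 8 weeks old, got one 50 mg/kg dose either orally or subcutaneously, with three groups of six mice per route. One mouse per group was killed at 15, 30 and 60 min and at 3, 6 and 24 h. Plasma was deproteinized with 2 volumes of acetonitrile and analysed by LC-MS/MS on a C18 column against 0–500 ng/ml standards, with parent and acid metabolite measured in the same sample. Each six-mouse group was treated as one "animal" and fitted to a two-compartment model. AUC was taken by the linear trapezoidal rule extrapolated to infinity, and Cmax and Tmax were read per "animal".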

[23] = Tmax in ICR mouse at 50 mg/kg/day, sc by LC/MS analysis; type: ADME, organism-based; parameters: route subcutaneous; settings: in vivo; procedure, shortened: as §3
[24] = Half life in ICR mouse at 50 mg/kg/day, po by LC/MS analysis; type: ADME, organism-based; parameters: route oral; settings: in vivo; procedure, shortened: as §3
[25] = Half life in ICR mouse at 50 mg/kg/day, sc by LC/MS analysis; type: ADME, organism-based; parameters: route subcutaneous; settings: in vivo; procedure, shortened: as §3
Plasmodium berghei [26] = experiment: Antimalarial activity against Plasmodium berghei infected in mouse assessed as parasitemia level at 32 mg/kg/day for 3 days measured on day 3 (reference value: 0.46%); type: functional; procedure, shortened: as §2
Plasmodium berghei [27] = experiment: Antimalarial activity against Plasmodium berghei infected in mouse assessed as parasitemia level at 0.32 mg/kg/day for 3 days measured on day 3 (reference value: 0.46%); type: functional
Plasmodium berghei [28] = experiment: Antimalarial activity against Plasmodium berghei infected in mouse assessed as parasitemia level at 3.2 mg/kg/day for 3 days measured on day 6 (reference value: 37%); type: functional
Plasmodium berghei [29] = experiment: Antimalarial activity against Plasmodium berghei infected in mouse assessed as effect on cure rate at 0.32 mg/kg/day for 3 days; type: functional, organism-based
Plasmodium falciparum [30] = experiment: Antimicrobial activity against Plasmodium falciparum W2 at […] in presence of 4 mg/kg chloroquine; type: functional
Plasmodium falciparum [31] = experiment: Antimicrobial activity against Plasmodium falciparum D6 infected in Aotus lemurinus lemurinus monkey at […] in presence of mefloquine; type: functional
Plasmodium falciparum [32] = experiment: Antimicrobial activity against Plasmodium falciparum D6 infected in Aotus lemurinus lemurinus monkey at […] in presence of artemisinin; type: functional
Plasmodium falciparum [33] = experiment: Antimalarial activity against Plasmodium falciparum infected in mouse RAW264.7 cells; type: functional, organism-based

## Nc1cccc(-c2csc(NC(=O)CCCCCCC(=O)NO)n2)c1
[1]
  CC50: 950 nM
Plasmodium falciparum [2]
  Activity: Active
Plasmodium berghei [3]
  Activity: inactive
Plasmodium berghei [4]
  Activity: inactive
Plasmodium berghei [5]
  Activity: inactive
Plasmodium berghei [6]
  Activity: inactive
Plasmodium berghei [7]
  Activity: inactive
Plasmodium berghei [8]
  fold change (FC): 0.32
Plasmodium berghei [9]
  fold change (FC): 0.096
Plasmodium berghei [10]
  fold change (FC): 0.01
Mus musculus [11]
  Activity: Non-toxic
Mus musculus [12]
  Activity: Non-toxic
Mus musculus [13]
  Activity: Non-toxic
Plasmodium berghei [14]
  Activity: 0.08%
Plasmodium berghei [15]
  Activity: inactive
Plasmodium berghei [16]
  Activity: inactive
Plasmodium berghei [17]
  Activity: inactive
Mus musculus [18]
  Activity: Non-toxic
Mus musculus [19]
  Activity: Non-toxic
Mus musculus [20]
  Activity: Toxic
Plasmodium falciparum [21]
  inhibition: inactive
[22]
  Cmax: 403 ng/mL
[23]
  Tmax: 1.3 h
[24]
  half-life: 3.5 h
[25]
  half-life: 8.5 h
Plasmodium berghei [26]
  Activity: 0.38%
Plasmodium berghei [27]
  Activity: 0.62%
Plasmodium berghei [28]
  Activity: 40%
Plasmodium berghei [29]
  Activity: inactive
Plasmodium falciparum [30]
  fractional inhibitory concentration index (FICI): 1.9
Plasmodium falciparum [31]
  fractional inhibitory concentration index (FICI): 2.2
Plasmodium falciparum [32]
  fractional inhibitory concentration index (FICI): 2.1
Plasmodium falciparum [33]
  IC50: 0.59 nM
